Laboratory results from ChEMBL document CHEMBL1795271, “7-Alkyl-N(2)-substituted-3-deazaguanines. Synthesis, DNA polymerase III inhibition and antibacterial activity” (Bioorg Med Chem Lett, 2011).
Values after ≈ are worked out from the molar mass of the structure shown.

Columns and labels:
Staphylococcus aureus [1] = assay: Antibacterial activity against methicillin-resistant Staphylococcus aureus ATCC 1094 after 16 to 24 hrs by twofold serial dilution method; assay type: functional
Enterococcus faecalis [2] = assay: Antibacterial activity against Enterococcus faecalis ATCC 29212 after 16 to 24 hrs by twofold serial dilution method; assay type: functional
Staphylococcus aureus [3] = assay: Antibacterial activity against Staphylococcus aureus ATCC 25923 after 16 to 24 hrs by twofold serial dilution method; assay type: functional
Escherichia coli [4] = assay: Antibacterial activity against Escherichia coli J-53 after 16 to 24 hrs by twofold serial dilution method; assay type: functional
Enterococcus faecium = assay: Antibacterial activity against Enterococcus faecium ATCC 19434 after 16 to 24 hrs by twofold serial dilution method; assay type: functional
[5] = (§1) Inhibition of Bacillus subtilis DNA polymerase 3C assessed as incorporation of [3H]TMP into activated calf thymus DNA incubated with dATP, dCTP and [3H]TTP in absence of dGTP
Method in brief: (§2)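 Recombinant B. subtilis pol IIIC assayed on activated calf thymus DNA with dATP, dCTP and [³H]TTP, without competitor dGTP. Read-out was [³H]TMP incorporation. Ki values are averages of at least two independent experiments.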

Enterococcus faecalis [6] = assay: Antibacterial activity against vancomycin-resistant Enterococcus faecalis after 16 to 24 hrs by twofold serial dilution method
Staphylococcus aureus [7] = assay: Antibacterial activity against Staphylococcus aureus ATCC 13709 (Smith) after 16 to 24 hrs by twofold serial dilution method; assay type: functional
Bacillus subtilis [8] = assay: Antibacterial activity against Bacillus subtilis BD54 after 16 to 24 hrs by twofold serial dilution method; assay type: functional
Staphylococcus aureus [9] = assay: Antibacterial activity against Staphylococcus aureus Smith infected Swiss-webster mouse assessed as mouse survival at 30 mg/kg, ip administered 15 mins post-infection for 24 hrs relative to control; assay type: functional; settings: route intraperitoneal
Method in brief: (§3)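 Male pathogen-free Swiss–Webster mice, 20–24 g, with free access to food and water. S. aureus Smith grown to log phase at 37 °C in LB, with CFU estimated from OD600. Cells washed in cold broth and injected IP in 0.5 mL broth. Groups of 5 or 10 mice dosed IP 15 min post-infection with vehicle (10% DMSO/peanut oil) or compound in vehicle. Daptomycin 30 mg/Kg in saline served as control.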

[10] = (§4) Inhibition of Bacillus subtilis DNA polymerase 3E assessed as incorporation of [3H]TMP into activated calf thymus DNA incubated with dATP, dCTP and [3H]TTP in absence of dGTP
Method in brief: (§5)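 Enzymes: recombinant B. subtilis pol IIIE and E. coli three-subunit pol III core. Each was assayed with activated calf thymus DNA, dATP, dCTP and [3H]TTP, without the competitor dGTP. [3H]TMP incorporation was measured and Ki derived. Values are averages of at least two independent experiments.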

Escherichia coli [11] = assay: Inhibition of Escherichia coli DNA polymerase 3E assessed as incorporation of [3H]TMP into activated calf thymus DNA incubated with dATP, dCTP and [3H]TTP in absence of dGTP; settings: concentration not given here; method in brief: as §5
Bacillus subtilis [12] = assay: as §4; parameters: concentration or dose not given beside the values; settings: concentration not given here; method in brief: as §5
Staphylococcus aureus [13] = assay: Antibacterial activity against Staphylococcus aureus Smith infected Swiss-webster mouse assessed as mouse survival at 100 mg/kg, ip administered 15 mins post-infection for 24 hrs relative to control; assay type: functional; settings: route intraperitoneal; method in brief: as §3
Bacillus subtilis [14] = assay: as §1; settings: concentration not given here; method in brief: as §2
Staphylococcus aureus [15] = assay: Antibacterial activity against Staphylococcus aureus Smith infected Swiss-webster mouse assessed as mouse survival at 10 mg/kg, ip administered 15 mins post-infection for 24 hrs relative to control; assay type: functional; settings: route intraperitoneal; method in brief: as §3

Row | SMILES | MIC (Staphylococcus aureus [1]) | MIC (Enterococcus faecalis [2]) | MIC (Staphylococcus aureus [3]) | MIC (Escherichia coli [4]) | MIC (Enterococcus faecium) | Ki [5] | MIC (Enterococcus faecalis [6]) | MIC (Staphylococcus aureus [7]) | MIC (Bacillus subtilis [8]) | survival at 30 mg/kg (Staphylococcus aureus [9]) | Ki [10] | inhibition (Escherichia coli [11]) | inhibition (Bacillus subtilis [12]) | survival at 100 mg/kg (Staphylococcus aureus [13]) | inhibition (Bacillus subtilis [14]) | survival at 10 mg/kg (Staphylococcus aureus [15])
1 | COCCCCn1cnc2nc(NCc3ccc(Cl)c(Cl)c3)[nH]c(=O)c21 | 1.25 µg/mL (≈ 3.15 µM) | 2.5 µg/mL (≈ 6.31 µM) | 3.7 µg/mL (≈ 9.34 µM) | > 80 µg/mL | 2.5 µg/mL (≈ 6.31 µM) | 190 nM | 2.5 µg/mL (≈ 6.31 µM) | 3.7 µg/mL (≈ 9.34 µM) | 1.4 µg/mL (≈ 3.53 µM) | – | – | – | – | – | – | –
2 | CCc1cc(Nc2nc(O)c3c(ncn3CCCCCO)n2)ccc1C | 20 µg/mL (≈ 56.3 µM) | 10 µg/mL (≈ 28.1 µM) | 20 µg/mL (≈ 56.3 µM) | > 80 µg/mL | 10 µg/mL (≈ 28.1 µM) | – | 5 µg/mL (≈ 14.1 µM) | 20 µg/mL (≈ 56.3 µM) | 20 µg/mL (≈ 56.3 µM) | – | – | – | – | – | – | –
3 | Oc1nc(NCc2ccc(Cl)c(Cl)c2)nc2ncn(CCCCN3CCOCC3)c12 | 40 µg/mL (≈ 88.6 µM) | 10 µg/mL (≈ 22.2 µM) | 20 µg/mL (≈ 44.3 µM) | > 80 µg/mL | 10 µg/mL (≈ 22.2 µM) | – | 5 µg/mL (≈ 11.1 µM) | – | 10 µg/mL (≈ 22.2 µM) | – | – | – | – | – | – | –
4 | CC(=O)NC[C@H]1CN(c2ccc(N3CCOCC3)c(F)c2)C(=O)O1 [LINEZOLID] | – | – | 1.25 µg/mL (≈ 3.71 µM) | > 80 µg/mL | 2.5 µg/mL (≈ 7.41 µM) | – | 1.25 µg/mL (≈ 3.71 µM) | 2.5 µg/mL (≈ 7.41 µM) | 0.625 µg/mL (≈ 1.85 µM) | – | – | – | – | – | – | –
5 | CCc1cc(Nc2cc3ncn(CCCCCOC)c3c(=O)[nH]2)ccc1C | 2.5 µg/mL (≈ 6.78 µM) | > 80 µg/mL | 2.5 µg/mL (≈ 6.78 µM) | > 80 µg/mL | 2.5 µg/mL (≈ 6.78 µM) | 690 nM | > 80 µg/mL | 2.5 µg/mL (≈ 6.78 µM) | 1.25 µg/mL (≈ 3.39 µM) | 40% | 490000 nM | < 10% | – | – | – | –
6 | O=c1[nH]c(NCc2ccc(Cl)c(Cl)c2)cc2c1ncn2CCCCN1CCOCC1 | > 40 µg/mL | > 40 µg/mL | > 40 µg/mL | > 40 µg/mL | – | 50000 nM | > 40 µg/mL | > 40 µg/mL | > 40 µg/mL | – | 54000 nM | – | – | – | – | –
7 | CCc1cc(Nc2cc3ncn(CCCCN4CCOCC4)c3c(=O)[nH]2)ccc1C | 30 µg/mL (≈ 73.3 µM) | > 80 µg/mL | 40 µg/mL (≈ 97.7 µM) | > 80 µg/mL | 20 µg/mL (≈ 48.8 µM) | 1100 nM | > 80 µg/mL | 40 µg/mL (≈ 97.7 µM) | 10 µg/mL (≈ 24.4 µM) | – | – | – | < 10% | – | – | –
8 | CCc1cc(Nc2nc3ncn(CCCCCOC)c3c(=O)[nH]2)ccc1C | 2.5 µg/mL (≈ 6.77 µM) | – | – | > 80 µg/mL | 10 µg/mL (≈ 27.1 µM) | 260 nM | 5 µg/mL (≈ 13.5 µM) | – | 1.25 µg/mL (≈ 3.38 µM) | 20% | 394000 nM | – | – | 40% | – | –
9 | CCc1cc(Nc2cc3ncn(CCCCOC)c3c(=O)[nH]2)ccc1C | – | – | – | > 80 µg/mL | – | 1500 nM | 10 µg/mL (≈ 28.2 µM) | – | 2.5 µg/mL (≈ 7.05 µM) | – | – | – | < 10% | – | – | –
10 | CCc1cc(Nc2cc3c(ncn3CCCCOC)c(=O)[nH]2)ccc1C | > 80 µg/mL | > 80 µg/mL | > 80 µg/mL | > 80 µg/mL | – | – | > 80 µg/mL | > 80 µg/mL | > 80 µg/mL | – | – | – | < 10% | – | < 10% | –
11 | CN[C@H](CC(C)C)C(=O)N[C@H]1C(=O)N[C@@H](CC(N)=O)C(=O)N[C@H]2C(=O)N[C@H]3C(=O)N[C@H](C(=O)N[C@H](C(=O)O)c4cc(O)cc(O)c4-c4cc3ccc4O)[C@H](O)c3ccc(c(Cl)c3)Oc3cc2cc(c3O[C@@H]2O[C@H](CO)[C@@H](O)[C@H](O)[C@H]2O[C@H]2C[C@](C)(N)[C@H](O)[C@H](C)O2)Oc2ccc(cc2Cl)[C@H]1O [VANCOMYCIN] | 0.625 µg/mL (≈ 0.431 µM) | 0.625 µg/mL (≈ 0.431 µM) | – | > 20 µg/mL | 1.25 µg/mL (≈ 0.863 µM) | – | > 20 µg/mL | – | – | – | – | – | – | – | – | –
12 | O=c1[nH]c(NCc2ccc(Cl)c(Cl)c2)cc2ncn(CCCCN3CCOCC3)c12 | 20 µg/mL (≈ 44.4 µM) | 20 µg/mL (≈ 44.4 µM) | 20 µg/mL (≈ 44.4 µM) | > 80 µg/mL | 15 µg/mL (≈ 33.3 µM) | 94 nM | 10 µg/mL (≈ 22.2 µM) | – | 7.5 µg/mL (≈ 16.7 µM) | – | 200 nM | – | – | – | – | –
13 | OCCCCn1cnc2nc(NCc3ccc(Cl)c(Cl)c3)nc(O)c21 | 30 µg/mL (≈ 78.5 µM) | 10 µg/mL (≈ 26.2 µM) | 30 µg/mL (≈ 78.5 µM) | > 80 µg/mL | 7.5 µg/mL (≈ 19.6 µM) | – | 3.75 µg/mL (≈ 9.81 µM) | 25 µg/mL (≈ 65.4 µM) | 15 µg/mL (≈ 39.2 µM) | – | – | – | – | – | – | –
14 | CCCCCCCCCC(=O)N[C@@H](Cc1c[nH]c2ccccc12)C(=O)N[C@H](CC(N)=O)C(=O)N[C@@H](CC(=O)O)C(=O)N[C@@H]1C(=O)NCC(=O)N[C@@H](CCCN)C(=O)N[C@@H](CC(=O)O)C(=O)N[C@H](C)C(=O)N[C@@H](CC(=O)O)C(=O)NCC(=O)N[C@H](CO)C(=O)N[C@@H]([C@H](C)CC(=O)O)C(=O)N[C@@H](CC(=O)c2ccccc2N)C(=O)O[C@@H]1C | – | – | – | – | – | – | – | – | – | – | – | – | – | – | – | 10%
